Reference: ChEMBL document CHEMBL1255505, “Synthesis of new series of quinoxaline based MAO-inhibitors and docking studies” (Eur J Med Chem, 2010)

What was measured:
[1] = Selectivity index ratio of IC50 for MAOB to IC50 for MAOA
Summary of the method: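 Bovine brain mitochondria (6 mg/ml) in 0.25 M phosphate buffer, pH 7.4, with 0.1 mM isoform-specific substrate. Compound in propylene glycol at 0.5 nM–0.1 M; 60 min at 37 °C, perchloric acid stop, fluorimetric read. Six samples in duplicate; ratio of the MAO-B and MAO-A IC50s.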

[2] = molecular target: Amine oxidase [flavin-containing] B (Bos taurus) (UniProt P56560)
Chain of Amine oxidase [flavin-containing] B (Bos taurus) (P56560 whole entry, looked up): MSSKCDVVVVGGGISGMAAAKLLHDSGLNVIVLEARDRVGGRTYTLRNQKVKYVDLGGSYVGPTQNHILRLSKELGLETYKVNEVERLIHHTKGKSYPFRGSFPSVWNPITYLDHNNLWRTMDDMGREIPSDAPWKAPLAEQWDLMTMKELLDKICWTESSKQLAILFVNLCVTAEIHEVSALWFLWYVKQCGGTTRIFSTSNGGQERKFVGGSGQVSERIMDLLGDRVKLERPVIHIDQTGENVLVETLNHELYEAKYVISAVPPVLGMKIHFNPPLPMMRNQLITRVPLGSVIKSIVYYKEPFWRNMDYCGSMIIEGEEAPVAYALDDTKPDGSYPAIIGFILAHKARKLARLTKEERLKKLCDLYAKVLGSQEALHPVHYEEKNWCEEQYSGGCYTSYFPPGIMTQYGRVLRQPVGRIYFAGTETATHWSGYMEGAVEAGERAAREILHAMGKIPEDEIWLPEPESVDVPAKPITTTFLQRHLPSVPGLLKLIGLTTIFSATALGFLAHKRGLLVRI

[3] = Inhibition of MAOA by spectrofluorimetry

Ratio IC50 [1]	IC50 [2]	IC50 [3]	SMILES
12600	86 µM	0.0068 µM	COc1ccc(-c2nnc3c(C(=O)c4ccccc4)nc4ccccc4n23)cc1OC
4310	380 µM	0.088 µM	O=C(c1ccccc1)c1nc2ccccc2n2c(-c3ccccc3Cl)nnc12
2.7e+06	7300 µM	0.0027 µM	CN(C)c1ccc(-c2nnc3c(C(=O)c4ccccc4)nc4ccccc4n23)cc1
10400	230 µM	0.022 µM	O=C(c1ccccc1)c1nc2ccccc2n2c(-c3ccc([N+](=O)[O-])cc3)nnc12
	85 µM		COc1ccc(-c2nnc3c(C(=O)c4ccccc4)nc4ccccc4n23)cc1
	73 µM		CN(C)c1ccc(-c2nnc3c(C(=O)c4ccccc4)nc4ccccc4n23)cc1Br
88800	240 µM	0.0027 µM	O=C(c1ccccc1)c1nc2ccccc2n2c(-c3ccccc3)nnc12
12000	980 µM	0.082 µM	c1ccc(Cc2nc3ccccc3n3c(-c4ccccc4)nnc23)cc1
1250	940 µM	0.75 µM	O=C(c1ccccc1)c1nc2ccccc2n2cnnc12

Further lines, the molecule ahead of its results:

SMILES	Ratio IC50 [1]	IC50 [2]	IC50 [3]
CN(C)c1ccc(/C=N/Nc2nc3ccccc3nc2Cc2ccccc2)cc1	10600	880 µM	0.083 µM
C/C(=N\Nc1nc2ccccc2nc1Cc1ccccc1)c1ccc(N)cc1	87700	860 µM	0.0098 µM
c1ccc(Cc2nc3ccccc3n3cnnc23)cc1	1090	95 µM	0.087 µM
Clc1ccccc1-c1nnc2c(Cc3ccccc3)nc3ccccc3n12	11800	72 µM	0.0061 µM
Cc1ccsc1/C=N/Nc1nc2ccccc2nc1Cc1ccccc1		860 µM	
C/C(=N\Nc1nc2ccccc2nc1Cc1ccccc1)c1cccs1	13300	850 µM	0.064 µM
C(=N\Nc1nc2ccccc2nc1Cc1ccccc1)/c1ccccc1	3950	320 µM	0.081 µM
C/C(=N\Nc1nc2ccccc2nc1Cc1ccccc1)c1ccccc1	12400	980 µM	0.079 µM
Oc1ccc(/C=N/Nc2nc3ccccc3nc2Cc2ccccc2)cc1	2.32e+06	7900 µM	0.0034 µM
C=NNc1nc2ccccc2nc1Cc1ccccc1	10400	950 µM	0.086 µM
C/C(=N\Nc1nc2ccccc2nc1Cc1ccccc1)c1ccc([N+](=O)[O-])cc1		89 µM	
Clc1ccccc1/C=N/Nc1nc2ccccc2nc1Cc1ccccc1	15000	87 µM	0.0058 µM
COc1ccc(/C(C)=N/Nc2nc3ccccc3nc2Cc2ccccc2)cc1	3140	280 µM	0.089 µM
C/C(=N\Nc1nc2ccccc2nc1Cc1ccccc1)c1ccc(C)cc1	8600	740 µM	0.086 µM
C/C(=N\Nc1nc2ccccc2nc1Cc1ccccc1)c1ccccn1	10800	980 µM	0.091 µM
COc1ccc(/C=N/Nc2nc3ccccc3nc2Cc2ccccc2)cc1		79 µM	
COc1ccc(/C=N/Nc2nc3ccccc3nc2Cc2ccccc2)cc1OC	8210	460 µM	0.056 µM
C(=N\Nc1nc2ccccc2nc1Cc1ccccc1)/c1ccc2c(c1)OCO2		87 µM	
COc1cc(/C(C)=N/Nc2nc3ccccc3nc2Cc2ccccc2)cc(OC)c1OC	8960	260 µM	0.029 µM
COc1ccccc1/C=N/Nc1nc2ccccc2nc1Cc1ccccc1	9510	790 µM	0.083 µM
C/C(=N\Nc1nc2ccccc2nc1Cc1ccccc1)c1ccc(O)cc1	3e+06	8400 µM	0.0028 µM
Clc1ccc(/C=N/Nc2nc3ccccc3nc2Cc2ccccc2)cc1	1100	84 µM	0.076 µM
